Compound activity deposited in PubChem BioAssay by Broad Institute.
Sampled rows, rich in hits. Any-hit rate of the full collection: about 2.8%.
SIRT5 block: blocks human SIRT5 desuccinylation of peptide; Q9NXA8; Purified SirT5, succinyl-peptide AMC, trypsin-coupled fluorescence; inhibition, % at 15 µM; hit rate 1.1% among 330,000; AID 652115; in the data active = inhibition above about 15%; inconclusive = no clear call, values can overlap the other calls
Target sequence (Q9NXA8 whole entry, looked up): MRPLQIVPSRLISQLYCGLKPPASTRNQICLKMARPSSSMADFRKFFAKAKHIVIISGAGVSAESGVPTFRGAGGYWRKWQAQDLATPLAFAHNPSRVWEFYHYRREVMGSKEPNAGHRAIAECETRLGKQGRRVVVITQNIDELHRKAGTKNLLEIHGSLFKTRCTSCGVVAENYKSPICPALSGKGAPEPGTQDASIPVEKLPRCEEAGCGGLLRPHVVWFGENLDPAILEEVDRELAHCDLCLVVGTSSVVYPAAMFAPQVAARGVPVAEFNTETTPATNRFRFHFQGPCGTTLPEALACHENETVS
DENV2 CPE: inhibitors of DENV2 cytopathic effect | DENV2-infected cells, cytopathic effect rescue, plate reader | CPE inhibition, % at 9.99 µM | hit rate 1.7% among 350,000; in the data active = CPE inhibition above about 20%, passing the limit was not always enough; inconclusive = no clear call, values can overlap the other calls; tested in BHK-21 cells
E-selectin induc: induces E-selectin expression in human endothelial cells. HUVEC E-selectin immunofluorescence imaging; normalized: neutral wells 0, TNF-alpha wells 100. activation, % at 7.58 µM. hit rate 0.37% among 260,000. AID 686992;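 active = mean E-selectin-positive cell signal at least 10% of the positive control, reached in at least 60% of replicates, without over 20% cell loss; inconclusive = no rule given, readout overlaps actives, possibly toxicity-flagged; inactive = the rest, including those meeting only one limit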
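Read-out basis: % PE-positive cells; Test system: HUVEC primary endothelial cells; Technique: immunofluorescence imaging; Dosing: single-point compound dose.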
Each line names hits and unclear results; the compound was inactive in the other large screens.

Cn1cncc1C#Cc1c(C=O)n(C)c2ccccc12	none
O=C(NCC[C@@H]1CC[C@H](NC(=O)Nc2cc(F)ccc2F)[C@H](CO)O1)Nc1ccc(Cl)cc1	none
CN(c1ccccc1)c1ccc(/C=C(/CCC(=O)O)c2nc3ccccc3s2)cc1[N+](=O)[O-]	SIRT5 block 18.0
C[C@@H]1CN([C@@H](C)CO)C(=O)Cc2cc(NC(=O)Cc3cn(C)c4ccccc34)ccc2O[C@@H]1CN(C)Cc1ccccc1	none
CCOC(=O)C1(CCCc2ccccc2)CCN(C2CCN(C(C)=O)CC2)CC1	SIRT5 block 17.6
CCC(=O)N[C@@H]1CC[C@H](CCNS(=O)(=O)c2ccc(Cl)cc2)O[C@@H]1CO	none
CCC(=O)Nc1ccc2c(c1)C(=O)N(C)[C@@H]1CC[C@H](CC(=O)NC3Cc4ccccc4C3)O[C@@H]1CO2	DENV2 CPE inconclusive
C[C@@H]1CCCCO[C@@H](CN(C)Cc2ccc(C(=O)O)cc2)[C@H](C)CN([C@@H](C)CO)C(=O)c2cc(NC(=O)CCCN(C)C)ccc2O1	DENV2 CPE 38
COc1ccc2c3c([nH]c2c1)[C@@H](CO)N(Cc1nccs1)CC31CN(C(=O)C2CCOCC2)C1	none (no result: SIRT5 block)
O=C(NCc1ccccc1Cl)[C@H]1CCCN1C(=O)[C@H]1CCCN1	none
CCNC(=O)C[C@H]1CC[C@H]2[C@H](COc3ccc(NC(=O)c4cccc(C(F)(F)F)c4)cc3C(=O)N2C)O1	DENV2 CPE inconclusive (no result: SIRT5 block)
O=C(CCN1CCCCC1)NCC[C@H]1CC[C@@H](NC(=O)C2CCCC2)[C@@H](CO)O1	none
C[C@H]1CN([C@@H](C)CO)S(=O)(=O)c2ccc(-c3cccc(F)c3)cc2O[C@H]1CN(C)C(=O)Nc1cc(F)ccc1F	none (no result: SIRT5 block)
CCNC(=O)C[C@@H]1CC[C@@H]2[C@H](COC[C@@H](O)CN2C(=O)c2cc(Cl)cc(Cl)c2)O1	none (no result: SIRT5 block)
O=C1CN(C(=O)COC(=O)c2ccccc2O)c2ccccc2N1	none (no result: E-selectin induc)
COCC(=O)N1[C@H](CO)[C@@H](c2ccccc2)C12CN(C(=O)Cc1ccccn1)C2	none
CC(=O)N1[C@@H]2Cn3c(ccc(C4=CCCC4)c3=O)[C@H]1[C@@H](C(=O)NC1CCCC1)[C@@H]2CO	DENV2 CPE inconclusive
N#Cc1cccc(-c2ccc3c(c2)[C@@H]2[C@@H](CCN2Cc2ccncc2)[C@@H](CO)N3)c1	none
COCC(=O)N1CC[C@@H]2[C@H]1c1cc(-c3cccc(C#N)c3)ccc1N[C@@H]2CO	none
COc1ccc(-c2cc3ccccc3c(=O)o2)cc1	none
C[C@@H]1CN([C@H](C)CO)C(=O)c2cc(NC(=O)Cc3ccccc3)ccc2O[C@@H]1CN(C)Cc1ccc(-c2ccccc2)cc1	none (no result: SIRT5 block, DENV2 CPE)
C[C@@H]1CN([C@H](C)CO)C(=O)c2cccc(NS(=O)(=O)c3cn(C)cn3)c2O[C@H]1CN(C)S(=O)(=O)c1cccs1	none
O=C(c1ccccc1)N1C[C@H]2[C@@H](c3ccccc31)[C@@H](CO)N2C(=O)c1ccccn1	none
CC(C)C[C@H](NC(=O)c1nc[nH]c1C(=O)NC1CCN(C(=O)OC(C)(C)C)CC1)C(=O)OC(C)(C)C	DENV2 CPE 50 (no result: SIRT5 block)
C[C@@H](CSc1ccc(Br)cc1)CN1CC[C@H](NC(=O)OCc2ccccc2)CCC1=O	DENV2 CPE 75
COc1ccc(Cl)cc1C(=O)Nc1ccc(CN2CCCCC2)cc1	none (no result: E-selectin induc)
O=C(C[C@H]1C=C[C@H](NC(=O)c2ccccn2)[C@@H](CO)O1)NCc1cccc(F)c1	none
C[C@H]1CN([C@@H](C)CO)S(=O)(=O)c2ccc(-c3cccc(F)c3)cc2O[C@@H]1CN(C)C(=O)Nc1cc(F)ccc1F	SIRT5 block 19
CC(=O)Nc1ccc2c(c1)C(=O)N(C)[C@@H]1CC[C@H](CC(=O)NCc3ccc4c(c3)OCO4)O[C@@H]1CO2	none (no result: SIRT5 block)
O=C1CSC2=NC3(CO)Oc4ccccc4[C@H]([C@H]3CO)N12	DENV2 CPE 27.4 (no result: E-selectin induc)
COc1ccc2c3c(n(C)c2c1)[C@@H](CO)N(C(=O)NC(C)C)CC31CCN(CC2CC2)CC1	none
C[C@@H]1CN([C@@H](C)CO)C(=O)c2cc(NC(=O)Cn3cnnn3)ccc2O[C@H]1CN(C)S(=O)(=O)c1ccccc1	none
C[C@@H]1CN([C@@H](C)CO)C(=O)Cc2cc(NS(=O)(=O)c3ccc(Cl)cc3)ccc2O[C@@H]1CN(C)S(=O)(=O)c1ccc(Cl)cc1	DENV2 CPE 47
O=C(N[C@@H]1CC[C@@H](CCNS(=O)(=O)c2ccc(F)cc2)O[C@H]1CO)c1cnccn1	DENV2 CPE 51
CCOC(=O)C1=C(CS(=O)(=O)c2ccc(C)cc2)NC(=O)NC1c1cc(OC)c(O)c(OC)c1 (stereo not drawn)	DENV2 CPE 37
CC(=O)N1[C@H](CO)[C@H](c2ccc(C3=CCCCC3)cc2)[C@@H]1CNC(=O)CN(C)C	none
O=S(=O)(Cc1ccccc1)NCC[C@@H]1CC[C@@H](NS(=O)(=O)c2ccc(F)cc2)[C@H](CO)O1	none (no result: SIRT5 block, DENV2 CPE)
Cc1noc(C)c1S(=O)(=O)Nc1ccc2c(c1)CC(=O)N([C@H](C)CO)C[C@@H](C)[C@H](CN(C)Cc1ccccc1)O2	DENV2 CPE 21.6 (no result: SIRT5 block)
CCC(=O)N1C[C@@H](C)[C@@H](OC)CN(C)C(=O)c2cc(NC(=O)NC3CCCC3)ccc2OC[C@H]1C	none (no result: SIRT5 block)
Cc1ccc(-c2cnc3c(c2)C(=O)N([C@@H](C)CO)C[C@@H](C)[C@H](CN(C)CC2CCCCC2)O3)cc1	none
COCC(=O)N1C[C@@H]2[C@H](c3ccccc31)[C@@H](CO)N2C(=O)c1ccccc1F	DENV2 CPE 41
C[C@@H]1CN([C@H](C)CO)C(=O)c2cc(-c3cccc(F)c3)cnc2O[C@@H]1CN(C)C(=O)c1cnccn1	none
CCCC(=O)Nc1cc(OC)c(NC(=S)Nc2cccc(C)c2)cc1OC	DENV2 CPE 92
CN1C(=O)c2cc(NC(=O)c3ccc(Cl)cc3)ccc2OC[C@@H]2O[C@@H](CC(=O)NCc3cccc(F)c3)CC[C@@H]21	none
C[C@H]1CN([C@@H](C)CO)C(=O)Cc2cc(NC(=O)Cc3cn(C)c4ccccc34)ccc2O[C@@H]1CN(C)S(=O)(=O)c1cccs1	none
C[C@H](NC(=O)[C@H]1[C@H](CO)[C@H]2Cn3c(cccc3=O)[C@H]2N1CC1CC1)c1ccccc1	none
CN(C)C(=O)C[C@@H]1C=C[C@@H](NC(=O)C2CCOCC2)[C@@H](CO)O1	none
Cc1ccccc1S(=O)(=O)N1CC[C@@H]2[C@@H](CO)N(C)c3ccc(Br)cc3[C@@H]21	none (no result: SIRT5 block)
C[C@H]1CN([C@@H](C)CO)C(=O)c2cccc(NS(=O)(=O)c3ccc(Cl)cc3)c2O[C@H]1CN(C)Cc1ccc(-c2ccccc2)cc1	none
O=C(Nc1ccc(Cl)c(Cl)c1)N[C@@H]1CC[C@H](CCNC(=O)c2ccc(F)cc2)O[C@@H]1CO	none
CC1(C)C[C@@H]2C[C@@](C)(CN2C(=O)c2ccccc2)C1	none (no result: E-selectin induc)
CCCN1C(C)C(C(=O)OCC)=CN(Cc2ccc(Br)cc2)S1(=O)=O (stereo not drawn)	SIRT5 block 31.5
COc1cc(NC(=O)COC(=O)CNC(=O)c2ccc(C)cc2)c(C)cc1[N+](=O)[O-]	SIRT5 block 20.4
CCCCNC(=O)c1nn2c(C(F)(F)F)cc(-c3ccccc3)nc2c1Br	DENV2 CPE 38 (no result: E-selectin induc)
CC(C)(C)OC(=O)[C@H](Cc1ccccc1)NC(=O)c1nc[nH]c1C(=O)NC1CCN(C(=O)OC(C)(C)C)CC1	none (no result: SIRT5 block)
COc1ccc(CN(C)C[C@@H]2Oc3ccc(NC(=O)Nc4ccc(C(F)(F)F)cc4)cc3C(=O)N([C@@H](C)CO)C[C@H]2C)cc1	DENV2 CPE 44
CC1(C)Oc2ccc3ccc(=O)oc3c2C[C@H]1O[C@@H]1O[C@H](CO)[C@@H](O)[C@H](O)[C@H]1O	DENV2 CPE 41 (no result: SIRT5 block)
C/C=C/c1ccc2c(c1)O[C@H](CN(C)C(=O)c1cnccn1)[C@H](C)CN([C@@H](C)CO)S2(=O)=O	DENV2 CPE inconclusive
O=C(CCn1c2c(c3ccccc31)CCCC2)NNC(=O)c1ccc(Cl)c([N+](=O)[O-])c1	SIRT5 block 26.9 (no result: DENV2 CPE, E-selectin induc)
